Results: ChEMBL document CHEMBL1124374, “Enkephalinase inhibitors. 1. 2,4-Dibenzylglutaric acid derivatives” (J Med Chem, 1989)

Experiments:
Neprilysin [1] = biological target: T1, Neprilysin (Oryctolagus cuniculus, UniProt P08049); assay: (§1) Inhibition of enkephalinase activity in membranes prepared from rabbit
T1 sequence (P08049 whole entry): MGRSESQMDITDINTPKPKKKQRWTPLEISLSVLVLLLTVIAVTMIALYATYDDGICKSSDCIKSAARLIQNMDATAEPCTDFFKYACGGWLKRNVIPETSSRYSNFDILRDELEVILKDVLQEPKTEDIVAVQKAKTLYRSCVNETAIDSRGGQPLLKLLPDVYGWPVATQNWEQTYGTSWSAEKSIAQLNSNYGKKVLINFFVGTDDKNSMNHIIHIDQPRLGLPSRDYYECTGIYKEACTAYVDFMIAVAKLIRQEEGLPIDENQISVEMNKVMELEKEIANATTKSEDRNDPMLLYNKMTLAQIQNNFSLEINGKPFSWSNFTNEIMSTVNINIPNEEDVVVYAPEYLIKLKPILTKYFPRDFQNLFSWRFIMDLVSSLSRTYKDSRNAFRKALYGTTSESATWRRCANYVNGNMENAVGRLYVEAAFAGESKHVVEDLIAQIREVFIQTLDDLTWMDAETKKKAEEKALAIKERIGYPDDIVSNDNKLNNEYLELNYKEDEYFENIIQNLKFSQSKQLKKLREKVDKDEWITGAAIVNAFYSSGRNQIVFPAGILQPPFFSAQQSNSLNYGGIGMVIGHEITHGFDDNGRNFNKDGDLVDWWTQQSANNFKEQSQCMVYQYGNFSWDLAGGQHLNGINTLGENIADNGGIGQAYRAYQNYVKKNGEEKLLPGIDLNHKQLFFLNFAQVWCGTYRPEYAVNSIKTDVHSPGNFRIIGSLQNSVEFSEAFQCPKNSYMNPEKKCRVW

Neprilysin [2] = biological target: T2, Neprilysin (Rattus norvegicus, UniProt P07861); assay: Inhibition of enkephalinase activity in synaptic membranes prepared from rat striatum; type: cell membranes
T2 sequence (P07861 whole entry): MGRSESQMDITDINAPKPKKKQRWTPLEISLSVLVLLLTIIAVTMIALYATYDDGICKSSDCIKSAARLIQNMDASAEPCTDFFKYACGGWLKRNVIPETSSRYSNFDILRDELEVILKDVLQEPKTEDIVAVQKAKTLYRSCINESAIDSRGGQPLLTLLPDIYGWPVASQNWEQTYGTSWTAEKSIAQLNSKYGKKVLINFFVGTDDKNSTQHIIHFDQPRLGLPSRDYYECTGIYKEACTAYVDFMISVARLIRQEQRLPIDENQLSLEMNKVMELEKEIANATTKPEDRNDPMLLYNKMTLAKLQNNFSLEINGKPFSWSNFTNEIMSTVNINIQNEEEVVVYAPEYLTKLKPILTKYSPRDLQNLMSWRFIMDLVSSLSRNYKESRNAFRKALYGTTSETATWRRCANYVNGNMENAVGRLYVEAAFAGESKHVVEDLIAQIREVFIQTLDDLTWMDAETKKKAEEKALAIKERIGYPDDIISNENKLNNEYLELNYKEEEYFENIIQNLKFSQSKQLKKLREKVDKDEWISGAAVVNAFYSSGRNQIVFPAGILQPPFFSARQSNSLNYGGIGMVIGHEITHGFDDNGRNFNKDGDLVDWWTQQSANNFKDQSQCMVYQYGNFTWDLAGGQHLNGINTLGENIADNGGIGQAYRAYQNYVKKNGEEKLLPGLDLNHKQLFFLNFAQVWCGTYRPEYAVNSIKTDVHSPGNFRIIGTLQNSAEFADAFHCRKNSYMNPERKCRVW

Neprilysin [3] = biological target: T1, Neprilysin; assay: as §1; remark: listed apart in the source
Summary of the method: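 Rabbit protease 24.11 (15 ng protein) incubated 10 min at 37 °C with [Tyr-3H]Leu-enkephalin plus unlabeled Leu-enkephalin (1 μM final) in 50 mM Tris-HCl, pH 6.5. Stopped with TFA. Tyr-Gly-Gly product separated from substrate by C4 reverse-phase HPLC (isocratic, 0.09% TFA/acetonitrile). Fractions counted by scintillation.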

Mus musculus [4] = assay: Hot-plate jump-latency activity in mouse 15 minutes after subcutaneous administration; type: functional; conditions: sc, 0.25 h, read-out: MED
Summary of the method: (§2)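 Male CF1 mice (18–23 g) dosed icv or sc; 15 min later placed singly on a copper hot plate held at 55 °C. Latency to jump recorded, cutoff 240 s. MED = minimum effective dose. ED200 = dose doubling jump latency.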

Mus musculus [5] = assay: Antinociceptive effect was determined by mouse hot plate assay after sc administration of the compound; type: functional; summary of the method: as §2

Row | IC50 (Neprilysin [2]) [nM] | Structure (SMILES) | also measured
1 | > 1000 | N#CCCNC(=O)C(Cc1ccccc1)CC(Cc1ccccc1)C(=O)O (stereo not drawn) | 
2 | 4 | O=C(O)CNC(=O)[C@H](Cc1ccccc1)C[C@@H](Cc1ccccc1)C(=O)O | 
3 | 40 | CC(C)CC(NC(=O)[C@H](Cc1ccccc1)C[C@@H](Cc1ccccc1)C(=O)O)C(=O)O (stereo partly drawn) | 
4 | 9 | O=C(O)CCC(=O)NC(Cc1ccccc1)CC(Cc1ccccc1)C(=O)O (stereo not drawn) | 
5 | > 1000 | O=C(O)CCNC(=O)[C@@H](Cc1ccccc1)C[C@H](Cc1ccccc1)C(=O)O | 

The remaining lines, values behind:

Row | Structure (SMILES) | IC50 (Neprilysin [2]) [nM] | also measured
6 | O=C(O)CC(=O)NC(Cc1ccccc1)CC(Cc1ccccc1)C(=O)O (stereo not drawn) |  | IC50 (Neprilysin [1]): 62 nM
7 | O=C(O)c1ccccc1NC(=O)C(Cc1ccccc1)CC(Cc1ccccc1)C(=O)O (stereo not drawn) | 1000 | 
8 | O=C(O)CCNC(=O)C(CC1CCCCC1)CC(CC1CCCCC1)C(=O)O (stereo not drawn) | 1000 | 
9 | O=C(O)CCCNC(=O)[C@H](Cc1ccccc1)C[C@@H](Cc1ccccc1)C(=O)O |  | IC50 (Neprilysin [3]): 1.4 nM
10 | O=C(O)CCNC(=O)[C@H](Cc1ccccc1)C[C@@H](Cc1ccccc1)C(=O)OC1OC(=O)c2ccccc21 (stereo partly drawn) |  | minimal effective dose (Mus musculus [4]): 30 mg/kg
11 | O=C(O)c1cc(NC(=O)[C@H](Cc2ccccc2)C[C@@H](Cc2ccccc2)C(=O)O)ccc1O | 38 | 
12 | O=C(O)Cc1ccccc1NC(=O)[C@H](Cc1ccccc1)C[C@@H](Cc1ccccc1)C(=O)O | 25 | 
13 | O=C([O-])[C@H](Cc1ccccc1)C[C@@H](Cc1ccccc1)C(=O)NCc1ccc(O)c(O)c1.[Na+] | 20 | ED200 (Mus musculus [5]): >100 mg/kg
14 | CC(C)C[C@H](NP(=O)(O)O[C@@H]1O[C@@H](C)[C@H](O)[C@@H](O)[C@H]1O)C(=O)N[C@@H](Cc1c[nH]c2ccccc12)C(=O)O [PHOSPHORAMIDON] | 0.6 | IC50 (Neprilysin [1]): 0.4 nM
15 | O=C(O)CCCNC(=O)C(Cc1ccccc1)CC(Cc1ccccc1)C(=O)O (stereo not drawn) |  | IC50 (Neprilysin [1]): 57 nM
16 | O=C(O)C(CCc1ccccc1)NC(=O)[C@H](Cc1ccccc1)C[C@@H](Cc1ccccc1)C(=O)O (stereo partly drawn) | 5 | 
